# System: not listed separately
# Experiment: Cytotoxicity against HUVEC assessed as cell viability at 100 uM after 72 hrs by MTT assay relative to control
# Type: cell-based
# Conditions: human, HUVEC cells, read-out: Activity
# Outline: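 HUVEC kept in RPMI 1640 with 10% FBS at 37 °C, 5% CO2. Seeded at 3×10^3 per well and treated at 100 µM for 72 h after 24 h attachment. Viability by MTT with absorbance at 550 nm, as percent of control. Mean ± SD, n=3.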
row,SMILES,"viability at 72 h, 100 µM [%]"
1,CCOc1cc(C(=O)N2CCC3(CC2)CC(=O)c2nn(C(C)(C)C)cc2O3)c2ccccc2n1,96.1
2,CC(C)(C)n1cc2c(n1)C(=O)CC1(CCN(C(=O)c3cc(-c4ccc(N)cc4)nc4ccccc34)CC1)O2,84.8
3,COc1ccc(-c2cc(C(=O)N3CCC4(CC3)CC(=O)c3nn(C(C)(C)C)cc3O4)c3ccccc3n2)cc1,102
4,Cc1ccc(-c2cc(C(=O)N3CCC4(CC3)CC(=O)c3nn(C(C)(C)C)cc3O4)c3ccccc3n2)cc1,49.6
5,CC(C)(C)n1cc2c(n1)C(=O)CC1(CCN(C(=O)c3cc(-c4ccc(Cl)cc4)nc4ccccc34)CC1)O2,87.3
6,CC(C)(C)n1cc2c(n1)C(=O)CC1(CCN(C(=O)c3cc(-c4ccccn4)nc4ccccc34)CC1)O2,104
7,CC(C)(C)n1cc2c(n1)C(=O)CC1(CCN(C(=O)c3cc(N4CCOCC4)nc4ccccc34)CC1)O2,34.4
8,CC(C)(C)n1cc2c(n1)C(=O)CC1(CCN(C(=O)c3cc(-c4ccccc4Cl)nc4ccccc34)CC1)O2,103
9,CC(C)Oc1cc(C(=O)N2CCC3(CC2)CC(=O)c2nn(C(C)(C)C)cc2O3)c2ccccc2n1,102
10,CC(C)(C)n1cc2c(n1)C(=O)CC1(CCN(C(=O)c3cc(-c4ccc(F)cc4)nc4ccccc34)CC1)O2,98.7
11,CC(C)(C)n1cc2c(n1)C(=O)CC1(CCN(C(=O)c3cc(Cl)nc4ccccc34)CC1)O2,99.3

# System: HepG2
# Experiment: Antiproliferative activity against human HepG2 cells assessed as cell growth inhibition after 72 hrs by MTT assay
# Type: functional, cell-based
# Conditions: HepG2, 72 h
# Outline: (§1)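 HepG2, A549 or MDA-MB-231 cells grown in DMEM with 10% FBS and penicillin/streptomycin at 37 °C, 5% CO2. Seeded at 3×10^3 per well, left 24 h, then exposed to a range of concentrations for 72 h. MTT added for 4 h, formazan dissolved in DMSO, absorbance read at 550 nm. Mean ± SD, n=3.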
row,SMILES,IC50 [µM]
1,CCOc1cc(C(=O)N2CCC3(CC2)CC(=O)c2nn(C(C)(C)C)cc2O3)c2ccccc2n1,> 10
2,CC(C)(C)n1cc2c(n1)C(=O)CC1(CCN(C(=O)c3cc(N4CCOCC4)nc4ccccc34)CC1)O2,4.57
3,CC(C)(C)n1cc2c(n1)C(=O)CC1(CCN(C(=O)c3cc(-c4ccccc4Cl)nc4ccccc34)CC1)O2,> 10
4,CC(C)Oc1cc(C(=O)N2CCC3(CC2)CC(=O)c2nn(C(C)(C)C)cc2O3)c2ccccc2n1,3.15
5,CC(C)(C)n1cc2c(n1)C(=O)CC1(CCN(C(=O)c3cc(-c4ccc(F)cc4)nc4ccccc34)CC1)O2,2.93
6,CC(C)(C)n1cc2c(n1)C(=O)CC1(CCN(C(=O)c3cc(Cl)nc4ccccc34)CC1)O2,4.72

# These reach a lower IC50. Values come first.
row,IC50 [µM],SMILES
1,2.78,COc1ccc(-c2cc(C(=O)N3CCC4(CC3)CC(=O)c3nn(C(C)(C)C)cc3O4)c3ccccc3n2)cc1
2,1.5,CC(C)(C)n1cc2c(n1)C(=O)CC1(CCN(C(=O)c3cc(-c4ccccn4)nc4ccccc34)CC1)O2
3,1.44,Cc1ccc(-c2cc(C(=O)N3CCC4(CC3)CC(=O)c3nn(C(C)(C)C)cc3O4)c3ccccc3n2)cc1
4,0.63,CC(C)(C)n1cc2c(n1)C(=O)CC1(CCN(C(=O)c3cc(-c4ccc(N)cc4)nc4ccccc34)CC1)O2
5,0.63,CC(C)(C)n1cc2c(n1)C(=O)CC1(CCN(C(=O)c3cc(-c4ccc(Cl)cc4)nc4ccccc34)CC1)O2

# Target: T1, Acetyl-CoA carboxylase 1 (Homo sapiens, UniProt Q13085)
# Experiment: Inhibition of recombinant human C-terminal His-tagged ACC1 (1 to 2383 residues) expressed in baculovirus infected Sf9 insect cells at 0.1 uM preincubated for 15 mins followed by substrate addition and measured after 60 mins by ADP-glo luminescence assay relative to control
# Conditions: not given
row,SMILES,inhibition [%]
1,CCOc1cc(C(=O)N2CCC3(CC2)CC(=O)c2nn(C(C)(C)C)cc2O3)c2ccccc2n1,38.4
2,CC(C)(C)n1cc2c(n1)C(=O)CC1(CCN(C(=O)c3cc(N4CCOCC4)nc4ccccc34)CC1)O2,56.9
3,CC(C)(C)n1cc2c(n1)C(=O)CC1(CCN(C(=O)c3cc(-c4ccccc4Cl)nc4ccccc34)CC1)O2,43.6
4,CC(C)Oc1cc(C(=O)N2CCC3(CC2)CC(=O)c2nn(C(C)(C)C)cc2O3)c2ccccc2n1,68
5,CC(C)(C)n1cc2c(n1)C(=O)CC1(CCN(C(=O)c3cc(-c4ccc(F)cc4)nc4ccccc34)CC1)O2,87.3
6,CC(C)(C)n1cc2c(n1)C(=O)CC1(CCN(C(=O)c3cc(Cl)nc4ccccc34)CC1)O2,59.1

# Second part, the compound after the results:
row,inhibition [%],SMILES
1,94.8,COc1ccc(-c2cc(C(=O)N3CCC4(CC3)CC(=O)c3nn(C(C)(C)C)cc3O4)c3ccccc3n2)cc1
2,84,CC(C)(C)n1cc2c(n1)C(=O)CC1(CCN(C(=O)c3cc(-c4ccccn4)nc4ccccc34)CC1)O2
3,93.8,Cc1ccc(-c2cc(C(=O)N3CCC4(CC3)CC(=O)c3nn(C(C)(C)C)cc3O4)c3ccccc3n2)cc1
4,94.1,CC(C)(C)n1cc2c(n1)C(=O)CC1(CCN(C(=O)c3cc(-c4ccc(N)cc4)nc4ccccc34)CC1)O2
5,93.2,CC(C)(C)n1cc2c(n1)C(=O)CC1(CCN(C(=O)c3cc(-c4ccc(Cl)cc4)nc4ccccc34)CC1)O2

# System: MDA-MB-231
# Experiment: Antiproliferative activity against human MDA-MB-231 cells assessed as cell growth inhibition after 72 hrs by MTT assay
# Type: functional, cell-based
# Conditions: MDA-MB-231, 72 h
# Outline: as §1
row,SMILES,IC50 [µM]
1,CCOc1cc(C(=O)N2CCC3(CC2)CC(=O)c2nn(C(C)(C)C)cc2O3)c2ccccc2n1,> 10
2,CC(C)(C)n1cc2c(n1)C(=O)CC1(CCN(C(=O)c3cc(N4CCOCC4)nc4ccccc34)CC1)O2,3.18
3,CC(C)(C)n1cc2c(n1)C(=O)CC1(CCN(C(=O)c3cc(-c4ccccc4Cl)nc4ccccc34)CC1)O2,> 10
4,CC(C)Oc1cc(C(=O)N2CCC3(CC2)CC(=O)c2nn(C(C)(C)C)cc2O3)c2ccccc2n1,> 10
5,CC(C)(C)n1cc2c(n1)C(=O)CC1(CCN(C(=O)c3cc(-c4ccc(F)cc4)nc4ccccc34)CC1)O2,> 10
6,CC(C)(C)n1cc2c(n1)C(=O)CC1(CCN(C(=O)c3cc(Cl)nc4ccccc34)CC1)O2,9.22

# Results, then the compound that gave them:
row,IC50 [µM],SMILES
1,> 10,COc1ccc(-c2cc(C(=O)N3CCC4(CC3)CC(=O)c3nn(C(C)(C)C)cc3O4)c3ccccc3n2)cc1
2,8.1,CC(C)(C)n1cc2c(n1)C(=O)CC1(CCN(C(=O)c3cc(-c4ccccn4)nc4ccccc34)CC1)O2
3,> 10,Cc1ccc(-c2cc(C(=O)N3CCC4(CC3)CC(=O)c3nn(C(C)(C)C)cc3O4)c3ccccc3n2)cc1
4,4.96,CC(C)(C)n1cc2c(n1)C(=O)CC1(CCN(C(=O)c3cc(-c4ccc(N)cc4)nc4ccccc34)CC1)O2
5,> 10,CC(C)(C)n1cc2c(n1)C(=O)CC1(CCN(C(=O)c3cc(-c4ccc(Cl)cc4)nc4ccccc34)CC1)O2

# System: A549
# Experiment: Antiproliferative activity against human A549 cells assessed as cell growth inhibition after 72 hrs by MTT assay
# Type: functional, cell-based
# Conditions: A549, 72 h
# Outline: as §1
row,SMILES,IC50 [µM]
1,CCOc1cc(C(=O)N2CCC3(CC2)CC(=O)c2nn(C(C)(C)C)cc2O3)c2ccccc2n1,> 10
2,CC(C)(C)n1cc2c(n1)C(=O)CC1(CCN(C(=O)c3cc(N4CCOCC4)nc4ccccc34)CC1)O2,> 10
3,CC(C)(C)n1cc2c(n1)C(=O)CC1(CCN(C(=O)c3cc(-c4ccccc4Cl)nc4ccccc34)CC1)O2,2.18
4,CC(C)Oc1cc(C(=O)N2CCC3(CC2)CC(=O)c2nn(C(C)(C)C)cc2O3)c2ccccc2n1,> 10
5,CC(C)(C)n1cc2c(n1)C(=O)CC1(CCN(C(=O)c3cc(-c4ccc(F)cc4)nc4ccccc34)CC1)O2,5.77
6,CC(C)(C)n1cc2c(n1)C(=O)CC1(CCN(C(=O)c3cc(Cl)nc4ccccc34)CC1)O2,7.17

# Results, then the compound that gave them:
row,IC50 [µM],SMILES
1,3.74,COc1ccc(-c2cc(C(=O)N3CCC4(CC3)CC(=O)c3nn(C(C)(C)C)cc3O4)c3ccccc3n2)cc1
2,7.72,CC(C)(C)n1cc2c(n1)C(=O)CC1(CCN(C(=O)c3cc(-c4ccccn4)nc4ccccc34)CC1)O2
3,5.3,Cc1ccc(-c2cc(C(=O)N3CCC4(CC3)CC(=O)c3nn(C(C)(C)C)cc3O4)c3ccccc3n2)cc1
4,0.97,CC(C)(C)n1cc2c(n1)C(=O)CC1(CCN(C(=O)c3cc(-c4ccc(N)cc4)nc4ccccc34)CC1)O2
5,2.33,CC(C)(C)n1cc2c(n1)C(=O)CC1(CCN(C(=O)c3cc(-c4ccc(Cl)cc4)nc4ccccc34)CC1)O2

# Target: T1, Acetyl-CoA carboxylase 1
# Experiment: Inhibition of recombinant human C-terminal His-tagged ACC1 (1 to 2383 residues) expressed in baculovirus infected Sf9 insect cells at 5 uM preincubated for 15 mins followed by substrate addition and measured after 60 mins by ADP-glo luminescence assay relative to control
# Conditions: not given
row,SMILES,inhibition [%]
1,CCOc1cc(C(=O)N2CCC3(CC2)CC(=O)c2nn(C(C)(C)C)cc2O3)c2ccccc2n1,93.9
2,CC(C)(C)n1cc2c(n1)C(=O)CC1(CCN(C(=O)c3cc(N4CCOCC4)nc4ccccc34)CC1)O2,97.7
3,CC(C)(C)n1cc2c(n1)C(=O)CC1(CCN(C(=O)c3cc(-c4ccccc4Cl)nc4ccccc34)CC1)O2,94.4
4,CC(C)Oc1cc(C(=O)N2CCC3(CC2)CC(=O)c2nn(C(C)(C)C)cc2O3)c2ccccc2n1,99.4
5,CC(C)(C)n1cc2c(n1)C(=O)CC1(CCN(C(=O)c3cc(-c4ccc(F)cc4)nc4ccccc34)CC1)O2,100
6,CC(C)(C)n1cc2c(n1)C(=O)CC1(CCN(C(=O)c3cc(Cl)nc4ccccc34)CC1)O2,96.7

# Further lines, results first:
row,inhibition [%],SMILES
1,101,COc1ccc(-c2cc(C(=O)N3CCC4(CC3)CC(=O)c3nn(C(C)(C)C)cc3O4)c3ccccc3n2)cc1
2,103,CC(C)(C)n1cc2c(n1)C(=O)CC1(CCN(C(=O)c3cc(-c4ccccn4)nc4ccccc34)CC1)O2
3,101,Cc1ccc(-c2cc(C(=O)N3CCC4(CC3)CC(=O)c3nn(C(C)(C)C)cc3O4)c3ccccc3n2)cc1
4,101,CC(C)(C)n1cc2c(n1)C(=O)CC1(CCN(C(=O)c3cc(-c4ccc(N)cc4)nc4ccccc34)CC1)O2
5,104,CC(C)(C)n1cc2c(n1)C(=O)CC1(CCN(C(=O)c3cc(-c4ccc(Cl)cc4)nc4ccccc34)CC1)O2

# Target: T1, Acetyl-CoA carboxylase 1
# Experiment: Inhibition of recombinant human C-terminal His-tagged ACC1 (1 to 2383 residues) expressed in baculovirus infected Sf9 insect cells preincubated for 15 mins followed by substrate addition and measured after 60 mins by ADP-glo luminescence assay
# Conditions: not given
# Outline: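 Recombinant ACC1 in assay buffer preincubated with inhibitor in DMSO for 15 min at room temperature. Reaction started with substrate mixture and run 60 min at room temperature. Stopped with ADP-Glo reagent for 40 min, then detection reagent for 40 min to convert ADP to ATP, read by luminescence. Mean of two independent experiments.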
row,SMILES,IC50 [µM]
1,CCOc1cc(C(=O)N2CCC3(CC2)CC(=O)c2nn(C(C)(C)C)cc2O3)c2ccccc2n1,> 0.1
2,CC(C)(C)n1cc2c(n1)C(=O)CC1(CCN(C(=O)c3cc(N4CCOCC4)nc4ccccc34)CC1)O2,> 0.02
3,CC(C)(C)n1cc2c(n1)C(=O)CC1(CCN(C(=O)c3cc(-c4ccccc4Cl)nc4ccccc34)CC1)O2,> 0.1
4,CC(C)Oc1cc(C(=O)N2CCC3(CC2)CC(=O)c2nn(C(C)(C)C)cc2O3)c2ccccc2n1,> 0.02
5,CC(C)(C)n1cc2c(n1)C(=O)CC1(CCN(C(=O)c3cc(-c4ccc(F)cc4)nc4ccccc34)CC1)O2,0.0094
6,CC(C)(C)n1cc2c(n1)C(=O)CC1(CCN(C(=O)c3cc(Cl)nc4ccccc34)CC1)O2,> 0.02

# Next, values leading:
row,IC50 [µM],SMILES
1,0.00318,COc1ccc(-c2cc(C(=O)N3CCC4(CC3)CC(=O)c3nn(C(C)(C)C)cc3O4)c3ccccc3n2)cc1
2,0.0138,CC(C)(C)n1cc2c(n1)C(=O)CC1(CCN(C(=O)c3cc(-c4ccccn4)nc4ccccc34)CC1)O2
3,0.00222,Cc1ccc(-c2cc(C(=O)N3CCC4(CC3)CC(=O)c3nn(C(C)(C)C)cc3O4)c3ccccc3n2)cc1
4,0.00129,CC(C)(C)n1cc2c(n1)C(=O)CC1(CCN(C(=O)c3cc(-c4ccc(N)cc4)nc4ccccc34)CC1)O2
5,0.00609,CC(C)(C)n1cc2c(n1)C(=O)CC1(CCN(C(=O)c3cc(-c4ccc(Cl)cc4)nc4ccccc34)CC1)O2
